# According to ChEMBL document CHEMBL3112444, “Synthesis and anticancer activity of focused compound libraries from the natural product lead, oroidin” (2014):
# System: not listed separately
# Experiment: Cytotoxicity against human U87 cells assessed as growth inhibition at 25 uM after 72 hrs by MTT assay relative to control
# Assay type: functional, U-87MG ATCC
# Settings: U-87 MG, read-out: GI
# Outline: (§1)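 Cells in logarithmic growth kept in DMEM with 10% FBS, 10 mM sodium bicarbonate, penicillin 100 IU/mL, glutamine 4 mM, at 37 °C under 5% CO2. Plated in duplicate at 2500–4000 cells/well. Compound (30 mM DMSO stock) added 24 h after plating. MTT read at 540 nm after 72 h exposure.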
row,SMILES,inhibition of growth at 25 µM
1,O=C(NCCc1c[nH]cn1)c1cc(Br)c(Br)[nH]1,5%
2,O=C(NCCCCc1ccccc1)c1cc(Br)c(Br)[nH]1,< 0%
3,O=C(NCc1ccc(Cl)cc1)c1ccc[nH]1,4%
4,O=C(NCc1ccc(Cl)c(Cl)c1)c1ccc[nH]1,4%
5,COc1ccc(CNC(=O)c2cc(Br)c(Br)[nH]2)cc1,< 0%
6,O=C(NCCc1ccc(O)cc1)c1ccc[nH]1,2%
7,CCc1ccc(CCNC(=O)c2ccc[nH]2)cc1,0%
8,CCc1ccc(CCNC(=O)c2cc(Br)c(Br)[nH]2)cc1,6%
9,O=C(NCCc1ccc2ccccc2c1)c1ccc[nH]1,< 1%

# System: not listed separately
# Experiment: Cytotoxicity against mouse SMA cells assessed as growth inhibition at 25 uM after 72 hrs by MTT assay relative to control
# Assay type: functional
# Settings: read-out: GI
# Outline: as §1
row,SMILES,inhibition of growth at 25 µM
1,O=C(NCCc1c[nH]cn1)c1cc(Br)c(Br)[nH]1,18%
2,O=C(NCCCCc1ccccc1)c1cc(Br)c(Br)[nH]1,40%
3,O=C(NCc1ccc(Cl)cc1)c1ccc[nH]1,10%
4,O=C(NCc1ccc(Cl)c(Cl)c1)c1ccc[nH]1,17%
5,COc1ccc(CNC(=O)c2cc(Br)c(Br)[nH]2)cc1,23%
6,O=C(NCCc1ccc(O)cc1)c1ccc[nH]1,< 1%
7,CCc1ccc(CCNC(=O)c2ccc[nH]2)cc1,8%
8,CCc1ccc(CCNC(=O)c2cc(Br)c(Br)[nH]2)cc1,79%
9,O=C(NCCc1ccc2ccccc2c1)c1ccc[nH]1,16%

# System: not listed separately
# Experiment: Cytotoxicity against human MIA cells assessed as growth inhibition at 25 uM after 72 hrs by MTT assay relative to control
# Assay type: functional
# Settings: read-out: GI
# Outline: as §1
row,SMILES,inhibition of growth at 25 µM
1,O=C(NCCc1c[nH]cn1)c1cc(Br)c(Br)[nH]1,20%
2,O=C(NCCCCc1ccccc1)c1cc(Br)c(Br)[nH]1,34%
3,O=C(NCc1ccc(Cl)cc1)c1ccc[nH]1,1%
4,O=C(NCc1ccc(Cl)c(Cl)c1)c1ccc[nH]1,< 0%
5,COc1ccc(CNC(=O)c2cc(Br)c(Br)[nH]2)cc1,14%
6,O=C(NCCc1ccc(O)cc1)c1ccc[nH]1,6%
7,CCc1ccc(CCNC(=O)c2ccc[nH]2)cc1,12%
8,CCc1ccc(CCNC(=O)c2cc(Br)c(Br)[nH]2)cc1,31%
9,O=C(NCCc1ccc2ccccc2c1)c1ccc[nH]1,20%

# System: not listed separately
# Experiment: Cytotoxicity against human SJ-G2 cells assessed as growth inhibition at 25 uM after 72 hrs by MTT assay relative to control
# Assay type: functional
# Settings: SJ-G2, 72 h, read-out: GI
# Outline: as §1
row,SMILES,inhibition of growth at 25 µM
1,O=C(NCCc1c[nH]cn1)c1cc(Br)c(Br)[nH]1,11%
2,O=C(NCCCCc1ccccc1)c1cc(Br)c(Br)[nH]1,14%
3,O=C(NCc1ccc(Cl)cc1)c1ccc[nH]1,< 0%
4,O=C(NCc1ccc(Cl)c(Cl)c1)c1ccc[nH]1,11%
5,COc1ccc(CNC(=O)c2cc(Br)c(Br)[nH]2)cc1,4%
6,O=C(NCCc1ccc(O)cc1)c1ccc[nH]1,11%
7,CCc1ccc(CCNC(=O)c2ccc[nH]2)cc1,< 0%
8,CCc1ccc(CCNC(=O)c2cc(Br)c(Br)[nH]2)cc1,22%
9,O=C(NCCc1ccc2ccccc2c1)c1ccc[nH]1,8%

# System: not listed separately
# Experiment: Cytotoxicity against human BE(2)-C cells assessed as growth inhibition at 25 uM after 72 hrs by MTT assay relative to control
# Assay type: functional
# Settings: read-out: GI
# Outline: as §1
row,SMILES,inhibition of growth at 25 µM
1,O=C(NCCc1c[nH]cn1)c1cc(Br)c(Br)[nH]1,13%
2,O=C(NCCCCc1ccccc1)c1cc(Br)c(Br)[nH]1,< 0%
3,O=C(NCc1ccc(Cl)cc1)c1ccc[nH]1,< 0%
4,O=C(NCc1ccc(Cl)c(Cl)c1)c1ccc[nH]1,< 0%
5,COc1ccc(CNC(=O)c2cc(Br)c(Br)[nH]2)cc1,< 0%
6,O=C(NCCc1ccc(O)cc1)c1ccc[nH]1,< 0%
7,CCc1ccc(CCNC(=O)c2ccc[nH]2)cc1,< 0%
8,CCc1ccc(CCNC(=O)c2cc(Br)c(Br)[nH]2)cc1,20%
9,O=C(NCCc1ccc2ccccc2c1)c1ccc[nH]1,< 0%

# System: DU-145
# Experiment: Cytotoxicity against human DU145 cells assessed as growth inhibition at 25 uM after 72 hrs by MTT assay relative to control
# Assay type: functional
# Settings: DU-145, 72 h, read-out: GI
# Outline: as §1
row,SMILES,inhibition of growth at 25 µM
1,O=C(NCCc1c[nH]cn1)c1cc(Br)c(Br)[nH]1,< 0%
2,O=C(NCCCCc1ccccc1)c1cc(Br)c(Br)[nH]1,19%
3,O=C(NCc1ccc(Cl)cc1)c1ccc[nH]1,< 0%
4,O=C(NCc1ccc(Cl)c(Cl)c1)c1ccc[nH]1,< 0%
5,COc1ccc(CNC(=O)c2cc(Br)c(Br)[nH]2)cc1,< 0%
6,O=C(NCCc1ccc(O)cc1)c1ccc[nH]1,< 0%
7,CCc1ccc(CCNC(=O)c2ccc[nH]2)cc1,1%
8,CCc1ccc(CCNC(=O)c2cc(Br)c(Br)[nH]2)cc1,7%
9,O=C(NCCc1ccc2ccccc2c1)c1ccc[nH]1,20%

# System: A-431
# Experiment: Cytotoxicity against human A431 cells assessed as growth inhibition at 25 uM after 72 hrs by MTT assay relative to control
# Assay type: functional
# Settings: A-431, 72 h, read-out: GI
# Outline: as §1
row,SMILES,inhibition of growth at 25 µM
1,O=C(NCCc1c[nH]cn1)c1cc(Br)c(Br)[nH]1,2%
2,O=C(NCCCCc1ccccc1)c1cc(Br)c(Br)[nH]1,24%
3,O=C(NCc1ccc(Cl)cc1)c1ccc[nH]1,< 0%
4,O=C(NCc1ccc(Cl)c(Cl)c1)c1ccc[nH]1,6%
5,COc1ccc(CNC(=O)c2cc(Br)c(Br)[nH]2)cc1,12%
6,O=C(NCCc1ccc(O)cc1)c1ccc[nH]1,< 0%
7,CCc1ccc(CCNC(=O)c2ccc[nH]2)cc1,0%
8,CCc1ccc(CCNC(=O)c2cc(Br)c(Br)[nH]2)cc1,22%
9,O=C(NCCc1ccc2ccccc2c1)c1ccc[nH]1,8%

# System: not listed separately
# Experiment: Cytotoxicity against human H460 cells assessed as growth inhibition at 25 uM after 72 hrs by MTT assay relative to control
# Assay type: functional
# Settings: NCI-H460, 72 h, read-out: GI
# Outline: as §1
row,SMILES,inhibition of growth at 25 µM
1,O=C(NCCc1c[nH]cn1)c1cc(Br)c(Br)[nH]1,35%
2,O=C(NCCCCc1ccccc1)c1cc(Br)c(Br)[nH]1,17%
3,O=C(NCc1ccc(Cl)cc1)c1ccc[nH]1,< 0%
4,O=C(NCc1ccc(Cl)c(Cl)c1)c1ccc[nH]1,14%
5,COc1ccc(CNC(=O)c2cc(Br)c(Br)[nH]2)cc1,13%
6,O=C(NCCc1ccc(O)cc1)c1ccc[nH]1,2%
7,CCc1ccc(CCNC(=O)c2ccc[nH]2)cc1,3%
8,CCc1ccc(CCNC(=O)c2cc(Br)c(Br)[nH]2)cc1,23%
9,O=C(NCCc1ccc2ccccc2c1)c1ccc[nH]1,23%

# System: A2780
# Experiment: Cytotoxicity against human A2780 cells assessed as growth inhibition at 25 uM after 72 hrs by MTT assay relative to control
# Assay type: functional
# Settings: A2780, 72 h, read-out: GI
# Outline: as §1
row,SMILES,inhibition of growth at 25 µM
1,O=C(NCCc1c[nH]cn1)c1cc(Br)c(Br)[nH]1,37%
2,O=C(NCCCCc1ccccc1)c1cc(Br)c(Br)[nH]1,56%
3,O=C(NCc1ccc(Cl)cc1)c1ccc[nH]1,2%
4,O=C(NCc1ccc(Cl)c(Cl)c1)c1ccc[nH]1,15%
5,COc1ccc(CNC(=O)c2cc(Br)c(Br)[nH]2)cc1,48%
6,O=C(NCCc1ccc(O)cc1)c1ccc[nH]1,18%
7,CCc1ccc(CCNC(=O)c2ccc[nH]2)cc1,< 0%
8,CCc1ccc(CCNC(=O)c2cc(Br)c(Br)[nH]2)cc1,67%
9,O=C(NCCc1ccc2ccccc2c1)c1ccc[nH]1,13%

# System: MCF7
# Experiment: Cytotoxicity against human MCF7 cells assessed as growth inhibition at 25 uM after 72 hrs by MTT assay relative to control
# Assay type: functional
# Settings: MCF7, 72 h, read-out: GI
# Outline: as §1
row,SMILES,inhibition of growth at 25 µM
1,O=C(NCCc1c[nH]cn1)c1cc(Br)c(Br)[nH]1,23%
2,O=C(NCCCCc1ccccc1)c1cc(Br)c(Br)[nH]1,70%
3,O=C(NCc1ccc(Cl)cc1)c1ccc[nH]1,10%
4,O=C(NCc1ccc(Cl)c(Cl)c1)c1ccc[nH]1,7%
5,COc1ccc(CNC(=O)c2cc(Br)c(Br)[nH]2)cc1,30%
6,O=C(NCCc1ccc(O)cc1)c1ccc[nH]1,8%
7,CCc1ccc(CCNC(=O)c2ccc[nH]2)cc1,19%
8,CCc1ccc(CCNC(=O)c2cc(Br)c(Br)[nH]2)cc1,88%
9,O=C(NCCc1ccc2ccccc2c1)c1ccc[nH]1,23%

# System: SW480
# Experiment: Cytotoxicity against human SW480 cells assessed as growth inhibition at 25 uM after 72 hrs by MTT assay relative to control
# Assay type: functional
# Settings: SW480, 72 h, read-out: GI
# Outline: as §1
row,SMILES,inhibition of growth at 25 µM
1,O=C(NCCc1c[nH]cn1)c1cc(Br)c(Br)[nH]1,12%
2,O=C(NCCCCc1ccccc1)c1cc(Br)c(Br)[nH]1,< 0%
3,O=C(NCc1ccc(Cl)cc1)c1ccc[nH]1,4%
4,O=C(NCc1ccc(Cl)c(Cl)c1)c1ccc[nH]1,< 0%
5,COc1ccc(CNC(=O)c2cc(Br)c(Br)[nH]2)cc1,< 0%
6,O=C(NCCc1ccc(O)cc1)c1ccc[nH]1,5%
7,CCc1ccc(CCNC(=O)c2ccc[nH]2)cc1,< 0%
8,CCc1ccc(CCNC(=O)c2cc(Br)c(Br)[nH]2)cc1,5%
9,O=C(NCCc1ccc2ccccc2c1)c1ccc[nH]1,3%

# System: HT-29
# Experiment: Cytotoxicity against human HT-29 cells assessed as growth inhibition at 25 uM after 72 hrs by MTT assay relative to control
# Assay type: functional
# Settings: HT-29, 72 h, read-out: GI
# Outline: as §1
row,SMILES,inhibition of growth at 25 µM
1,O=C(NCCc1c[nH]cn1)c1cc(Br)c(Br)[nH]1,11%
2,O=C(NCCCCc1ccccc1)c1cc(Br)c(Br)[nH]1,41%
3,O=C(NCc1ccc(Cl)cc1)c1ccc[nH]1,10%
4,O=C(NCc1ccc(Cl)c(Cl)c1)c1ccc[nH]1,14%
5,COc1ccc(CNC(=O)c2cc(Br)c(Br)[nH]2)cc1,14%
6,O=C(NCCc1ccc(O)cc1)c1ccc[nH]1,3%
7,CCc1ccc(CCNC(=O)c2ccc[nH]2)cc1,22%
8,CCc1ccc(CCNC(=O)c2cc(Br)c(Br)[nH]2)cc1,81%
9,O=C(NCCc1ccc2ccccc2c1)c1ccc[nH]1,19%
